Test results as given in ChEMBL document CHEMBL5260822, “Structure-based design and synthesis of 2,4-diaminopyrimidines as EGFR L858R/T790M selective inhibitors for NSCLC” (Eur J Med Chem, 2017).
Active and inactive are the calls of the source. No cut-off for these calls is given here.

Columns and labels:
[1] = Cmax in Sprague-Dawley rat at 1 mg/kg, iv and measured after 24 hrs by LC-MS/MS analysis; type: ADME, organism-based; design: dose 1 mg/kg, time 24 hrs, route iv; conditions: in vivo
NCI-H1975 [2] = assay: Antitumor activity against human NCI-H1975 cells harboring EGFR L858R/T790M mutant xenografted in BALB/c nude mouse assessed as tumor growth inhibition at 15 mg/kg, po for 18 days; type: functional; conditions: NCI-H1975, 432 h, time 18 day, read-out: TGI
Outline: (§1)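 H1975 cells (1 × 10^6 in 0.1 mL PBS) injected subcutaneously into the right flank of female nude mice. At mean tumor volume of about 100 mm3 (roughly 18 days), mice randomized, n = 6 per group, and dosed once daily for 18 days against a vehicle group. Tumor volume (0.5 × L × W²) measured every 2–3 days; tumors weighed at sacrifice. Data given as mean ± SEM.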

[3] = Toxicity in BALB/c nude mouse xenografted with human NCI-H1975 cells harboring EGFR L858R/T790M mutant assessed as morphological changes in liver at 15 to 30 mg/kg, po for 18 days by hematoxylin and eosin staining based microscopic analysis; type: organism-based; conditions: in vivo, 432 h, dose 15-30 mg/kg, time 18 day
Outline: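 H1975 subcutaneous xenografts were grown in female BALB/cA nu/nu mice (n = 6 per group), dosed at 15 or 30 mg/kg/day for 18 days or with vehicle. At the end the mice were sacrificed. Heart, kidney and liver were harvested, processed and stained with hematoxylin and eosin for routine histological examination.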

NCI-H1975 [4] = assay: Inhibition of Akt signalling in EGF-stimulated human NCI-H1975 cells harboring EGFR L858R/T790M double mutant assessed as […] at 0.1 to 100 nM and measured after 2 hrs by Western blot analysis; type: cell-based; conditions: dose 0.1-100 nM
[5] = target: Receptor tyrosine-protein kinase erbB-4 (Homo sapiens) (UniProt Q15303); assay: Inhibition of ERBB4 (unknown origin) at 1000 nM by DiscoverX KINOMEscan assay relative to control; values are per cent of control
[6] = Volume of distribution at steady state in Sprague-Dawley rat at 1 mg/kg, iv and measured after 24 hrs by LC-MS/MS analysis; type: ADME, organism-based; conditions: in vivo, read-out: Vdss
[7] = target: ALK tyrosine kinase receptor (Homo sapiens) (UniProt Q9UM73); assay: Inhibition of ALK (unknown origin) at 1000 nM by DiscoverX KINOMEscan assay relative to control; values are per cent of control
ALK tyrosine kinase receptor (Homo sapiens), sequence (Q9UM73 19-1620 limits assumed): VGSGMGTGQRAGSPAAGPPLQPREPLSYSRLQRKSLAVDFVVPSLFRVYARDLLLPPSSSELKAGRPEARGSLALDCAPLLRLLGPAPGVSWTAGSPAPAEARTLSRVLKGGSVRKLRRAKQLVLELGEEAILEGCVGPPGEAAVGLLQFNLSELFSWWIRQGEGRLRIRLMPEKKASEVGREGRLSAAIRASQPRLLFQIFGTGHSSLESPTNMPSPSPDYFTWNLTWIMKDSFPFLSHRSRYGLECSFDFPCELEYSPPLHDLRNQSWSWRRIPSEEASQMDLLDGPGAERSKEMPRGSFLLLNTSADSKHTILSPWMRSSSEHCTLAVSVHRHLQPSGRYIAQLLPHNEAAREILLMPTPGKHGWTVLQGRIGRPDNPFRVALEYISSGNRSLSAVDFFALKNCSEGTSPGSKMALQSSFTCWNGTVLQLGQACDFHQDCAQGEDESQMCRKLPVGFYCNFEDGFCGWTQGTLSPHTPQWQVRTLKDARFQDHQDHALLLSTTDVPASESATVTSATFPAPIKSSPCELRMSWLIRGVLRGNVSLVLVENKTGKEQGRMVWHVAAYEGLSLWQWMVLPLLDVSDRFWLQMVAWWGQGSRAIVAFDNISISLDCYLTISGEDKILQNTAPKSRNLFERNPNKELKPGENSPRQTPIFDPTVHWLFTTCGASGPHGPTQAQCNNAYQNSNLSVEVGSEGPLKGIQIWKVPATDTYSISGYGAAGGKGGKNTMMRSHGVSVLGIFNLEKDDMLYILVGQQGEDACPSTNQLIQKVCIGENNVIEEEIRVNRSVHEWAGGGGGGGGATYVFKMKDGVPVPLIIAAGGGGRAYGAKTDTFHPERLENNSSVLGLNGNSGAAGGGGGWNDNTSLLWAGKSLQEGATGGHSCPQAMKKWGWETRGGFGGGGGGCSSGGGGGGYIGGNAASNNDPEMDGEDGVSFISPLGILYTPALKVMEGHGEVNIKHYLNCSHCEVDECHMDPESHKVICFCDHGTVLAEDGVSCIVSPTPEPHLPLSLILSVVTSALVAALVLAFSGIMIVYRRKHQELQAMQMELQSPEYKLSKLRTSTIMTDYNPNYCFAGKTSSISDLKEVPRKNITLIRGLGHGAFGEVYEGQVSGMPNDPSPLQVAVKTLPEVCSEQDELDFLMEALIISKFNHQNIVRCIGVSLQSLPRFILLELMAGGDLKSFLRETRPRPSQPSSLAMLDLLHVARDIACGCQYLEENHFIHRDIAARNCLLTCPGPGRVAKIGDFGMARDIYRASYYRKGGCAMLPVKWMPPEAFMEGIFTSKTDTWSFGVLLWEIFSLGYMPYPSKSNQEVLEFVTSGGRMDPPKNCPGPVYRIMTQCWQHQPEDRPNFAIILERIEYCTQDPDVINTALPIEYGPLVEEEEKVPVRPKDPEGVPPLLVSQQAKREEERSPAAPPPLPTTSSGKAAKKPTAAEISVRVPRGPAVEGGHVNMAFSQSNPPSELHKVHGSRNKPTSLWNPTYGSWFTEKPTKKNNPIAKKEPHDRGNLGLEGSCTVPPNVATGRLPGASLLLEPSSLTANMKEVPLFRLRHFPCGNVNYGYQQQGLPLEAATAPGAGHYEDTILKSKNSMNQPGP

NCI-H1975 [8] = assay: Antitumor activity against human NCI-H1975 cells harboring EGFR L858R/T790M mutant xenografted in BALB/c nude mouse assessed as tumor growth inhibition at 30 mg/kg, po for 18 days; type: functional; conditions: NCI-H1975, 432 h, time 18 day, read-out: TGI; outline: as §1
NCI-H1975 [9] = assay: Antitumor activity against human NCI-H1975 cells harboring EGFR L858R/T790M mutant xenografted in BALB/c nude mouse assessed as tumor cell proliferation at 15 to 30 mg/kg, po for 18 days by Ki-67 staining based immunohistochemical analysis; type: functional, organism-based; conditions: dose 15-30 mg/kg, time 18.0 day
Outline: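 H1975 xenograft tumors from nude mice (n = 6/group, daily dosing 18 days) were harvested, fixed in 10% formalin, paraffin-embedded and cut into 5 µm sections. Sections deparaffinized and incubated with primary anti-Ki-67 antibody at room temperature; immunoreactivity visualized with DAB.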

[10] = Cmax in Sprague-Dawley rat at 10 mg/kg, po and measured after 24 hrs by LC-MS/MS analysis; type: ADME, organism-based; design: dose 10 mg/kg, time 24 hrs, route po; conditions: in vivo
Outline: (§2)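 Male Sprague–Dawley rats (190–220 g) dosed by oral gavage at 10 mg/kg in 5% DMSO / 95% HP-β-CD aqueous solution (20%); iv reference arm at 1 mg/kg. Blood sampled at 0.25, 0.5, 1, 2, 4, 6, 8 and 24 h, centrifuged (8000 × g, 6 min), and plasma quantified by LC–MS/MS.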

[11] = target: MAP kinase-interacting serine/threonine-protein kinase 2 (Homo sapiens) (UniProt Q9HBH9); assay: Inhibition of MKNK2 (unknown origin) at 1000 nM by DiscoverX KINOMEscan assay relative to control; values are per cent of control
MAP kinase-interacting serine/threonine-protein kinase 2 (Homo sapiens), sequence (Q9HBH9 whole entry, looked up): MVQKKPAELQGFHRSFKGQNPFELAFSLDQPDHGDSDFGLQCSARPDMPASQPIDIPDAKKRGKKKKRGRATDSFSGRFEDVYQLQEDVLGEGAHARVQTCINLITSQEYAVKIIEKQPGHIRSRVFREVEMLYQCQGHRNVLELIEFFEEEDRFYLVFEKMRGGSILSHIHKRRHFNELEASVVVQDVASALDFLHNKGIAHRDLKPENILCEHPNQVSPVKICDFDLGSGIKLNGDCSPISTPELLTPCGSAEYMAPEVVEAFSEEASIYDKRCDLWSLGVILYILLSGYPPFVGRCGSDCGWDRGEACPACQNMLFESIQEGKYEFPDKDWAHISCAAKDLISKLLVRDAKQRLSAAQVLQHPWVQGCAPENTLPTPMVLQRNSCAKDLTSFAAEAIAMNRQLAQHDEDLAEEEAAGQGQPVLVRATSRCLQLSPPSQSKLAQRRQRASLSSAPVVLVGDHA

[12] = target: Epidermal growth factor receptor (Homo sapiens, UniProt P00533, L858R/T790M); assay: Inhibition of EGFR L858R/T790M mutant (unknown origin) expressed in baculovirus expression system by ELISA
[13] = Oral bioavailability in Sprague-Dawley rat at 10 mg/kg and measured after 24 hrs by LC-MS/MS analysis; type: ADME, organism-based; conditions: in vivo; outline: as §2
[14] = system: Epidermal growth factor receptor (Homo sapiens), P00533 [L858R,T790M]; assay: Inhibition of EGFR phosphorylation in EGF-stimulated human NCI-H1975 cells harboring EGFR L858R/T790M double mutant at 0.1 to 100 nM and measured after 2 hrs by Western blot analysis; type: cell-based; conditions: dose 0.1-100 nM
Epidermal growth factor receptor (Homo sapiens), P00533 [L858R,T790M], sequence (P00533 whole entry T790M/L858R, looked up): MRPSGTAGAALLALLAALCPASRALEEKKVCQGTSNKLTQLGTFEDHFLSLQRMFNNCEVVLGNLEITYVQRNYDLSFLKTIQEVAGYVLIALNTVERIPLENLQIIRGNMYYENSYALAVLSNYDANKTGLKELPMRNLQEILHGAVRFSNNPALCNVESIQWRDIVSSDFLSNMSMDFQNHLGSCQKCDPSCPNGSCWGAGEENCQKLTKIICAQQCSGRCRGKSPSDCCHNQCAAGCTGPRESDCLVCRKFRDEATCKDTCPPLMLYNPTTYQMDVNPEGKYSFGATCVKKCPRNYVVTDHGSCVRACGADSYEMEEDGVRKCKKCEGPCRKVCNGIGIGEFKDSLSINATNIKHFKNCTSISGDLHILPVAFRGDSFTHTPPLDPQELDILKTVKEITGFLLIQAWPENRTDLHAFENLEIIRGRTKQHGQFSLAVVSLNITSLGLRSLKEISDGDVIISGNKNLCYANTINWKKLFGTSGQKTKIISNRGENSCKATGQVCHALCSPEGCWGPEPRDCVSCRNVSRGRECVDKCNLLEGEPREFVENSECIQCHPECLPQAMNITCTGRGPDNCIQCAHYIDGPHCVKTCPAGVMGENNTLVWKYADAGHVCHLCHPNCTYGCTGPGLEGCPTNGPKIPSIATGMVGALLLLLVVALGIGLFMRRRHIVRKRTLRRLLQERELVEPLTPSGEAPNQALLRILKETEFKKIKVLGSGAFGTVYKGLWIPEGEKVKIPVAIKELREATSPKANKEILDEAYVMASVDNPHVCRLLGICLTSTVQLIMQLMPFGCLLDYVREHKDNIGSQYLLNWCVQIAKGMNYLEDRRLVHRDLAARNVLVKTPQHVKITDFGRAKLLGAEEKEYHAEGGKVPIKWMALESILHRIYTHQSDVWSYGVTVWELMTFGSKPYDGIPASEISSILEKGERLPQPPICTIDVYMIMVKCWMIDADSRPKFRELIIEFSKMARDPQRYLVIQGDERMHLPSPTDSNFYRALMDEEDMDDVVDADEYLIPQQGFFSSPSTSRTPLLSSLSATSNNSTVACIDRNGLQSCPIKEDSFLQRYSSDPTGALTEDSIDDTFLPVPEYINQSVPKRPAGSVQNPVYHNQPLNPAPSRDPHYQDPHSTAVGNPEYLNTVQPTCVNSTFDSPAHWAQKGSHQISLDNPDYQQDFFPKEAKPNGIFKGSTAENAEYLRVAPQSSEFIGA
Outline: (§3)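 Cells treated with compound for 2 h, then stimulated with EGF for 15 min and lysed. Lysates cleared at 12,000 × g (10 min, 4 °C), protein measured by Bradford assay, and equal amounts run on 8% SDS-PAGE and blotted to nitrocellulose. Probed for p-EGFR (Y1068), EGFR, p-ERK (T202/Y204), ERK, with tubulin or GAPDH as loading controls.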

[15] = system: Epidermal growth factor receptor (Homo sapiens), P00533 [L858R,T790M]; conditions: NCI-H1975, dose 10.0 nM, time 2.0 hrs
[16] = Half life in Sprague-Dawley rat at 1 mg/kg, iv and measured after 24 hrs by LC-MS/MS analysis; type: ADME, organism-based; conditions: in vivo
NCI-H1975 [17] = assay: Inhibition of Erk signalling in EGF-stimulated human NCI-H1975 cells harboring EGFR L858R/T790M double mutant assessed as decrease in p-ERK level at 0.1 to 100 nM and measured after 2 hrs by Western blot analysis; type: cell-based; conditions: dose 0.1-100 nM; outline: as §3
[18] = Toxicity in BALB/c nude mouse xenografted with human NCI-H1975 cells harboring EGFR L858R/T790M mutant assessed as body weight loss at 15 to 30 mg/kg, po for 18 days; type: organism-based; conditions: in vivo, 432 h, dose 15-30 mg/kg, time 18 day
Outline: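 Female BALB/cA nu/nu mice were given 1 × 10^6 H1975 cells in 0.1 mL PBS subcutaneously in the right flank. At an average tumour volume of 100 mm3 (about 18 days post-implantation) they were randomised, n = 6 per group. Groups received 15 or 30 mg/kg/day for 18 consecutive days or vehicle. Mice were kept at constant room temperature, 12/12-h light/dark, with standard diet and water ad lib.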

[19] = target: Insulin receptor (Homo sapiens) (UniProt P06213); assay: Inhibition of INSR (unknown origin) at 1000 nM by DiscoverX KINOMEscan assay relative to control; values are per cent of control
Insulin receptor (Homo sapiens), sequence (P06213 28-758 limits assumed): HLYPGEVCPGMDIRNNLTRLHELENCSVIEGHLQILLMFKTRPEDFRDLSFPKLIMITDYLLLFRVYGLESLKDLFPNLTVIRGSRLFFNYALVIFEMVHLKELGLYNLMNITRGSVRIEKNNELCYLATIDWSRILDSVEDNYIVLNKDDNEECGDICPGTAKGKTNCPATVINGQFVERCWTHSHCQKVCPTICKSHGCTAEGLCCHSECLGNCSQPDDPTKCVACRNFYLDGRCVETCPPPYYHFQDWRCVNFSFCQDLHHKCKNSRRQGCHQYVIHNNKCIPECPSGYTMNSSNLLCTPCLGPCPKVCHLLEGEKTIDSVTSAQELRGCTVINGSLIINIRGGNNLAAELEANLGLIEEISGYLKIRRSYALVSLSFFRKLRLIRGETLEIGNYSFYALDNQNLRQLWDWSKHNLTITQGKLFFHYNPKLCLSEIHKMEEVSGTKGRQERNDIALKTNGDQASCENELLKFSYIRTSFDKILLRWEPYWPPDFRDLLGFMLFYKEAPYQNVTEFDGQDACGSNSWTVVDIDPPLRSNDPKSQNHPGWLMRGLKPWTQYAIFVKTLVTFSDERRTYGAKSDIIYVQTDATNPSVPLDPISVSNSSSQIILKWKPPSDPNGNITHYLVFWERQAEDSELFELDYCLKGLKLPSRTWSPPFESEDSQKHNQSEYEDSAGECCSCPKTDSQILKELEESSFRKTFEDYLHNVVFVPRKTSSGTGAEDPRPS
Insulin receptor (Homo sapiens), sequence (P06213 763-1382 limits assumed): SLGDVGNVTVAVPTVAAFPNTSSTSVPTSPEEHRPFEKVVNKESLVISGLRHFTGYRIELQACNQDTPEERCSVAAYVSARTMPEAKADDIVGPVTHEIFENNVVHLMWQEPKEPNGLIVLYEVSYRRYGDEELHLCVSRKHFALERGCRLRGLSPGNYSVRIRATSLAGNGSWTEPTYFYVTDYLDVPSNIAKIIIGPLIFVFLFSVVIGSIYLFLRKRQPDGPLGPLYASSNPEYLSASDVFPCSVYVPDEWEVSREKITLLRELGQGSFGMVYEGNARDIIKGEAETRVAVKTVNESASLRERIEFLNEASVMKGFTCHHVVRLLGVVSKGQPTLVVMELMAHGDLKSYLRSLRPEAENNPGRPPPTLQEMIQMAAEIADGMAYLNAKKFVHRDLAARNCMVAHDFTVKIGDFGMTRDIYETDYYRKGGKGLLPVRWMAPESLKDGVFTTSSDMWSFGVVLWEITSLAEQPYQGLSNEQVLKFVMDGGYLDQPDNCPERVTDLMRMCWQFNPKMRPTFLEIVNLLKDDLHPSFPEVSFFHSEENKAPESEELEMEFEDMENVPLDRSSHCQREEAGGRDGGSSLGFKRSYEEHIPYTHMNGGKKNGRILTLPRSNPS

In the case of C=CC(=O)Nc1cc(Nc2ncc(Br)c(Nc3ccc4ccn(C)c4c3)n2)c(OC)cc1N1CCN(C)CC1, the Cmax [1] is reported as 235 ng/mL, the inhibition in vivo at 15 mg/kg (NCI-H1975 [2]) is reported as 62% and the Activity [3] is reported as “Non-Toxic”. For the same molecule, the inhibition (NCI-H1975 [4]) was “Dose-Dependent Effect”, the residual activity [5] was under 10% and the Vd [6] was 6.56 L/kg. The residual activity [7] was under 10%, the inhibition in vivo at 30 mg/kg (NCI-H1975 [8]) was 86% and the Activity (NCI-H1975 [9]) was “Active”. For the same molecule, the Cmax [10] was 636 ng/mL, the residual activity [11] was under 10% and the IC50 [12] was 4.1 nM. For the same molecule, the F [13] was 52.3%, the inhibition [14] was “Dose-Dependent Effect” and the inhibition [15] was “Active”. The half-life [16] was 3.47 h, the inhibition (NCI-H1975 [17]) was “Dose-Dependent Effect” and the Activity [18] was “Non-Toxic”. The residual activity [19] was under 10%.
